Only some compounds are listed: those with a hit (about 2.5% of all), similar ones and a draw of the others.
TRPC6 activator – activates the mouse TRPC6 cation channel; AID 2550; Q61143; 310,000 tested, 0.13% active; HEK293-TRPC6 membrane potential dye fluorescence; stronger effect = higher value; B-score at 10 µM;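 active means B-score of the integrated fluorescence ratio above library mean plus 3 SD, and starting fluorescence ratio within library mean plus 5 SD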;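 further: higher score means more depolarization so channel activation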
TRPC4 agonist – opens the mouse TRPC4 cation channel. Q9QUQ5. AID 2237. B-score at 10 µM. HEK293 TRPC4beta/mu-opioid, Fluo4 calcium fluorescence; stronger effect = higher value. 310,000 tested, 0.49% active;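 active means B-score above 5 SD of library B-scores, and initial fluorescence ratio not above library mean plus 5 SD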;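 further: positive B-score marks a calcium rise read as TRPC4 activation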
Target sequence (Q9QUQ5 whole entry, looked up): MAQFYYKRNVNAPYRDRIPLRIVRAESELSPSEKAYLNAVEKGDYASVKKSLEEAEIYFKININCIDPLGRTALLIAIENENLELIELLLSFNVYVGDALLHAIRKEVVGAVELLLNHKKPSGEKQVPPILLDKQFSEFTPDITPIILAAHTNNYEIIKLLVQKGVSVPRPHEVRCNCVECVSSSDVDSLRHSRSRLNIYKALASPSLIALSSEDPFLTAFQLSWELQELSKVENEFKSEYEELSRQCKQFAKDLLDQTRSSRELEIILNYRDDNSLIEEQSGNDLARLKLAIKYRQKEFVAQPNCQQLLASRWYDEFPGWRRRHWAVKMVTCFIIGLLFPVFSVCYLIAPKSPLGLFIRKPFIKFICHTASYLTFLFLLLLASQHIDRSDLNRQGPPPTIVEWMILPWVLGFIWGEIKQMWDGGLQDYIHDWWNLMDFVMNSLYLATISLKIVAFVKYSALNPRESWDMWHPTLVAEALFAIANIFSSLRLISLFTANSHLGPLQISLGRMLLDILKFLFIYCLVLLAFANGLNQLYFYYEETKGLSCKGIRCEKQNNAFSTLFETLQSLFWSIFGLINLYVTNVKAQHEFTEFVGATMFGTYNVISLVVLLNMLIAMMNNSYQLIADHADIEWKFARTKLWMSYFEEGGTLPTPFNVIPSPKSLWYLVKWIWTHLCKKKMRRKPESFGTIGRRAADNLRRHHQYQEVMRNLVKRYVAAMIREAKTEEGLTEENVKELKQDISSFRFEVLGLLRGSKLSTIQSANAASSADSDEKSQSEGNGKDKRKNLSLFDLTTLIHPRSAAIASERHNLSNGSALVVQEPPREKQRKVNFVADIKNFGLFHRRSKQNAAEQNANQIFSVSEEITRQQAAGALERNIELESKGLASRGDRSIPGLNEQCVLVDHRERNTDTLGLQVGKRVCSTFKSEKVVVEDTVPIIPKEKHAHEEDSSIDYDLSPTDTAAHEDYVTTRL
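Material: TRPC4beta and mu-opioid receptor HEK293 stable cells | Incubation: 45 min room-temperature Fluo4 loading, 110 s read | Detection: Kinetic Fluo4 calcium fluorescence | Measure: Integrated baseline-normalised fluorescence ratio, converted to per-well B score | Benchmarks: Low control buffer alone, high control maximal DAMGO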
Pemphigus Ab inh – human desmoglein-3 autoantibody binding inhibition | P32926 | DSG3-coupled beads, scFv-anti-DSG3-GFP binding, flow cytometry; stronger effect = lower value | binding (percent of control), % at 10 µM | 310,000 tested, 0.48% active | AID 588358;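 active means binding more than 3 SD below its plate's average and above zero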;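 further: hits lower antibody fragment binding to DSG3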
TRPC4 potent – allosteric potentiators of mouse TRPC4 channel; B-score at 10 µM; HEK293 TRPC4beta/mu-opioid, DAMGO EC20, Fluo-4 Ca2+ flux; stronger effect = higher value; 310,000 tested, 0.42% active;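 active means B-score of calcium response area above 5 SD of library B-scores, with initial fluorescence ratio within 5 SD of library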;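 further: B-score of integrated fluorescence ratio over time as area under calcium response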
TRPC6 inh – mouse TRPC6 channel inhibition; B-score at 10 µM; Q61143; AID 2553; 310,000 tested, 1.1% active; HEK293-TRPC6, membrane potential dye, ACh-evoked depolarization; stronger effect = lower value;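 active means B-score under library mean minus 3 SD, initial fluorescence not abnormally high, positive integrated signal ratio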;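 further: B-score derived from integrated fluorescence ratio over the kinetic read; more negative B-score means stronger inhibition of depolarization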
TRPC4 block – inhibitors of mouse TRPC4 channel | HEK293 TRPC4beta/mu-opioid, DAMGO-evoked Fluo4 calcium flux; stronger effect = lower value | B-score at 10 µM | 300,000 tested, 0.39% active;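 active means B-score over 3 SD under the library average, no early fluorescence shift, positive overall ratio signal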
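Material: HEK293 cells with stable TRPC4beta plus mu-opioid receptor expression; probe or stimulus: DAMGO in two steps, submaximal then maximal; technique: Fluo4 calcium fluorescence by kinetic imaging, 5 s 1 Hz baseline; measure: integrated fluorescence ratio relative to baseline, converted to per-well B score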
The depositor's hits bear a star; i = inactive; ? = inconclusive; · = no result shown.

SMILES	TRPC6 activator	TRPC4 agonist	Pemphigus Ab inh	TRPC4 potent	TRPC6 inh	TRPC4 block
CC(NCCCOc1cccc2ccccc12)c1ccccc1 (configuration not stated)	i	69*	109.9	i	i	i
Cc1cccc(C(=O)NC(=S)NNC(=O)c2ccccc2Cl)c1	i	294*	95.8	i	i	i
Cc1ccc(C(=O)NC(=S)NCC(=O)c2ccccc2)cc1	i	i	-20.1*	i	i	i
CCn1ncc([N+](=O)[O-])c1C(=O)Nc1c(C)nn(Cc2ccc(F)cc2)c1C	i	i	107.3	i	i	i
CCCCN(CC)S(=O)(=O)c1ccc(C(=O)Nc2nnc(-c3cccs3)o2)cc1	i	67*	·	i	i	i
Cc1onc(-c2ccccc2)c1C(=O)NCCc1ccncc1	i	i	124.9	i	i	i
Cc1ccc(SCCNCc2ccco2)cc1	i	i	107.9	10*	i	i
CCCN(CCC)CCCNC(=O)c1cc2c(=O)n(CC)c3ccccc3c2s1	i	50*	?	i	i	i
CCN1CCN(c2ccc(S(=O)(=O)N3CCOCC3)cc2NC(=O)c2cc(Cl)nc3ccccc23)CC1	i	47*	96.0	i	i	i
CCCCCc1cc(=O)oc2c(C(CCN(CC)CC)c3ccc(N(C)C)cc3)c(OC)cc(OC)c12 (configuration not stated)	i	i	104.8	11*	i	i
CN(Cc1cnn(C)c1)C(=O)c1ccc(OC2CCN(CCc3ccccc3)CC2)cc1	i	i	91.6	i	i	-6*
Cc1nc(-c2ccc(-n3nncc3-c3ccco3)cc2)cs1	i	i	93.9	i	i	i
COc1ccc(C(CNc2ncnc3sc(C)c(C)c23)N(C)C)cc1 (configuration not stated)	i	236*	117.4	i	i	i
O=c1c(Cc2ccccc2)c(O)ccn1CCc1cnc[nH]1	i	129*	119.1	i	i	i
COc1cc(-c2nnc(SCC(=O)NC3CCS(=O)(=O)C3)o2)cc(OC)c1OC (configuration not stated)	i	i	104.9	i	i	i
Cc1cccc(OCCCCCn2ccnc2)c1C	i	69*	101.9	i	i	i
COc1cc(OC)cc(-c2c(-c3cccs3)c3cc(-c4cccc5[nH]ccc45)ccc3n2C)c1	·	·	87.7	·	·	·
O=C1/C(=C/c2ccco2)SC(=S)N1CCC(=O)N1CCCCC1CCO (configuration not stated)	i	i	96.6	i	i	i
CCOC(=O)CSc1nc2c(sc(=S)n2Cc2ccco2)c(=O)n1-c1ccccc1	i	i	97.6	i	i	-6*
Cc1ccc(-n2c(SCc3cc(=O)n4ccsc4n3)nnc2-c2cccnc2)c(C)c1	i	i	99.4	i	i	-7*
Cc1ccc(CN2C3=NCCN3c3ccccc32)cc1	i	i	·	i	i	-6*
O=C1S/C(=C\c2ccc(O)c([N+](=O)[O-])c2)C(=O)N1Cc1cccc([N+](=O)[O-])c1	i	i	99.6	i	i	i
CCOc1ccc(N(CC(=O)NCCSCc2ccco2)S(=O)(=O)c2ccc(C)cc2)cc1	i	i	80.5*	i	i	i
Cc1cc(OCCn2ccnc2)cc(C)c1Cl	i	129*	100.4	i	i	i
Cn1nc(C(=O)Nc2cccc(S(=O)(=O)N3CCCC3)c2)c2ccccc2c1=O	·	·	103.6	·	·	·
SMILES	TRPC6 activator	TRPC4 agonist	Pemphigus Ab inh	TRPC4 potent	TRPC6 inh	TRPC4 block
COc1ccc(CCN2C(=O)CSC2=Nc2ccc(C(C)C)cc2)cc1OC	i	i	98.2	i	i	i
O=C(/C=C/c1ccco1)NCc1ccco1	i	i	79.8*	i	i	i
CCN(Cc1ccccc1)c1ccc(/C=N/N=C(N)N)cc1	i	145*	107.3	i	i	i
Cc1ccc(N=Nc2c(N)n(-c3ccccc3)[nH]c2=O)cc1	i	i	-0.7*	i	i	i
COC(=O)CNC(=O)Cn1nc(C)c([N+](=O)[O-])c1C	i	i	111.9	i	i	i
Cc1ccc(C2(CCN)CCOC(C(C)C)C2)cc1 (configuration not stated)	i	i	102.4	i	i	i
Cc1cc2c(cc1S(=O)(=O)Nc1cccc(C)c1C)n(C)c(=O)c(=O)n2C	i	i	115.5	i	i	i
O=C(CSc1cccc(C(F)(F)F)c1)Nc1cc(S(=O)(=O)N2CCCC2)ccc1Cl	i	i	104.2	10*	i	i
Cc1nc2sccn2c(=O)c1S(=O)(=O)NCCc1ccc(Cl)cc1	i	i	-7.6*	i	i	i
O=C(COc1ccccc1)NNC(=S)NC(=O)c1ccccc1	i	46*	99.8	i	i	i
CC(=O)N1CCC(C(=O)OCc2ccccc2F)(c2ccccc2)CC1	i	i	103.4	i	i	i
CN(C)CCNc1oc(COc2cccc(Cl)c2)nc1C#N	i	i	119.2	i	i	i
O=c1c2ccccc2sn1-c1cc(S(=O)(=O)N2CCOCC2)ccc1N1CCOCC1	i	i	25.6*	i	i	i
O=C1C2CCCN2C(=O)N1CCCCN1CCN(CCO)CC1 (configuration not stated)	i	i	94.4	i	i	i
O=C(O)c1cccc(N/N=C/C2=C(Cl)c3cc(Cl)ccc3SC2)c1	i	i	95.0	i	i	i
O=C(CN1CCC(C(=O)c2cccc(Cl)c2)CC1)Nc1ccc(C(=O)O)cc1	i	i	87.0	i	i	i
COc1ccc2c(c1OC)C(=O)OC2C1c2c(cc3c(c2OC)OCO3)CCN1C (configuration not stated)	i	i	111.6	i	i	i
Cn1nc(C(=O)Nc2ccc(S(=O)(=O)N3CCOCC3)cc2)c2ccccc2c1=O	i	i	83.9*	i	i	i
Cc1cc(C)cc(NC(=O)Cn2ncn3c(cc4ccccc43)c2=O)c1	i	i	81.6*	i	i	i
Cc1nnc(SCC(=O)c2ccc(Cl)cc2)n(N)c1=O	·	·	105.8	·	·	·
O=C(Nc1ccc(C2=NCCN2)cc1)c1ccc(Cl)c(C(=O)Nc2ccc(C3=NCCN3)cc2)c1	14.2*	i	·	i	i	i
COc1ccc(/C=N/NC(=O)C2COc3ccccc3O2)cc1OC (configuration not stated)	i	150*	103.9	i	i	i
N#CC1(NC(=O)CSc2nnc(C3CC3)n2C2CC2)CCCCC1	·	·	107.7	·	·	·
CC(C)(C)SCCNC(=O)/C=C/c1cccc([N+](=O)[O-])c1	i	i	97.5	i	i	i
O=C(CN1C(=O)COc2ccc(Cl)cc21)Nc1ccccn1	i	i	106.5	i	i	i

Screens deposited in PubChem by several laboratories.
